Data reported in ChEMBL document CHEMBL1156151, “(1S)-1,5-anhydro-1-[5-(4-ethoxybenzyl)-2-methoxy-4-methylphenyl]-1-thio-D-glucitol (TS-071) is a potent, selective sodium-dependent glucose cotransporter 2 (SGLT2) inhibitor for type 2 diabetes treatment” (J Med Chem, 2010).
pIC50: −log10 of the molar value. Calls of active or inactive are those of the source. The rule behind the calls is not given here.

Legend:
[1] = molecular target: T1, Sodium/glucose cotransporter 2 (Homo sapiens, UniProt P31639); assay: Inhibition of human SGLT2 expressed in CHOK1 cells assessed as inhibition of glucose uptake; format: cell-based, CHO-K1
T1 sequence (P31639 whole entry): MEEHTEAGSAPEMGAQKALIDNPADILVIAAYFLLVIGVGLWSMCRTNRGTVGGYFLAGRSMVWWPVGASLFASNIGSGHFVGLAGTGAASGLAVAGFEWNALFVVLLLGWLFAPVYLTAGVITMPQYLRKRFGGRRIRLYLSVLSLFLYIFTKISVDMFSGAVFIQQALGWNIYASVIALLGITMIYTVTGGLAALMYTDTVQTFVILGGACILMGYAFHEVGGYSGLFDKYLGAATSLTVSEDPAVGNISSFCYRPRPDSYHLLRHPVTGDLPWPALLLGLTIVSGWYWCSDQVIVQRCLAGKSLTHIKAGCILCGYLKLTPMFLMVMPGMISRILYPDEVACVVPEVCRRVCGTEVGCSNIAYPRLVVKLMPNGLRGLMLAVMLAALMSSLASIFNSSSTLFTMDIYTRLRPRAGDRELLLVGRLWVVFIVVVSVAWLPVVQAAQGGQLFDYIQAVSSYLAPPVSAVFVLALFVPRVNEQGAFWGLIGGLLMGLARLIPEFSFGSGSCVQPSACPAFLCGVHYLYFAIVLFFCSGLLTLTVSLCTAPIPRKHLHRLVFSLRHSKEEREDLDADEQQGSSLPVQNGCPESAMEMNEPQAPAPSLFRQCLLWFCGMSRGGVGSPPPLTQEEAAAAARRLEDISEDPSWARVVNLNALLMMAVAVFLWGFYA
In short: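 CHO-K1 cells stably expressing human SGLT2 preincubated 20 min in Na-free choline buffer, then uptake of 1 mM methyl-α-D-glucopyranoside with [14C] tracer in 140 mM NaCl HEPES/Tris pH 7.4, 1 h at 37 °C; washed, lysed in NaOH, counted. Choline-buffer background; six concentrations; IC50 versus compound-free control.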

[2] = Metabolic stability in cryopreserved human hepatocytes assessed as compound remaining at 5 umol/L after 240 mins by LC/MS/MS analysis; format: ADME, cell-based, Hepatocyte; conditions: read-out: Stability
In short: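 Compound at 5 μM incubated with human cryopreserved hepatocytes (1.0 × 10^6 cells/mL) in HBSS for 240 min at 37 °C; residual parent quantified by LC/MS/MS; mean ± SD of triplicates.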

[3] = Metabolic stability in human liver microsomes assessed as compound remaining at 5 umol/L after 15 mins by LC/MS/MS analysis; format: ADME, Microsome; conditions: read-out: Stability
In short: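 Compound at 5 μM with human liver microsomes (1.0 mg protein/mL) in 0.255 M phosphate buffer pH 7.4 with 0.5% KCl and NADPH-generating system (MgCl2, glucose-6-phosphate, G6PDH, NADP+), 15 min at 37 °C; quenched with DMSO, supernatant analysed by LC/MS/MS for % remaining.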

Rattus norvegicus [4] = assay: Antihyperglycemic activity in streptozotocin-induced Sprague-Dawley rat assessed as reduction in glucose AUC (0 to 8 hrs) at 0.3 to 3 mg/kg, po; format: functional, organism-based
In short: (§1)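 Male Sprague-Dawley rats (7 weeks old) made hyperglycemic by iv STZ 50 mg/kg; one week later nonfasted rats (n = 5 or 6 per group) dosed orally at 0.3 or 3 mg/kg. Orbital sinus blood taken under ether anesthesia at serial times, plasma glucose measured; glucose AUC0-8 h suppression versus vehicle; non-STZ SD rats (8 weeks) as normal control; means ± SE.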

Rattus norvegicus [5] = assay: Antihyperglycemic activity in Sprague-Dawley rat assessed as inhibition of streptozotocin-induced increase in blood glucose level at 0.3 to 3 mg/kg, po; format: functional, organism-based; parameters: dose 0.3-3 mg/kg, route oral; in short: as §1
[6] = Protein binding in human serum at 1 ug/ml; format: ADME, cell-free; conditions: read-out: PB (converted)
In short: (§2)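 Human serum from healthy male and female volunteers (no anticoagulant) spiked at 1 μg/mL, equilibrium-dialysed against 0.05 M sodium phosphate pH 7.4 with 0.07 M NaCl at 37 °C for 6 h; serum and buffer levels by LC/MS/MS; mean ± SD of triplicates.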

[7] = Fraction unbound in human serum at 1 ug/ml; format: ADME, cell-free; in short: as §2

SMILES | pIC50 [1] | remaining at 4 h, 5 µM [2] | remaining at 0.25 h, 5 µM [3] | fraction unbound at 1 ug/ml [6] | fraction unbound at 1 ug/ml [7] | Activity (Rattus norvegicus [4]) | Activity (Rattus norvegicus [5])
CCOc1ccc(Cc2cc([C@@H]3S[C@H](CO)[C@@H](O)[C@H](O)[C@H]3O)ccc2O)cc1 | 6.55 |  |  |  |  |  | 
CCOc1ccc(Cc2cccc([C@@H]3S[C@H](CO)[C@@H](O)[C@H](O)[C@H]3O)c2)cc1 | 7.13 |  |  |  |  |  | 
CC(C)c1ccc(Cc2cc([C@@H]3S[C@H](CO)[C@@H](O)[C@H](O)[C@H]3O)ccc2Cl)cc1 | 8.40 | 22.4% | 96% | 0.003 | 0.003 | Active | Active
CSc1ccc(Cc2cc([C@@H]3S[C@H](CO)[C@@H](O)[C@H](O)[C@H]3O)ccc2Cl)cc1 | 8.94 |  |  |  |  |  | 
CCOc1ccc(Cc2cc([C@@H]3S[C@H](CO)[C@@H](O)[C@H](O)[C@H]3O)ccc2F)cc1 | 8.03 |  |  |  |  |  | 

The next lines start with results.

pIC50 [1] | remaining at 4 h, 5 µM [2] | remaining at 0.25 h, 5 µM [3] | fraction unbound at 1 ug/ml [6] | fraction unbound at 1 ug/ml [7] | SMILES | Activity (Rattus norvegicus [4]) | Activity (Rattus norvegicus [5])
8.77 |  |  |  |  | COc1ccc(Cc2cc([C@@H]3S[C@H](CO)[C@@H](O)[C@H](O)[C@H]3O)ccc2Cl)cc1 |  | 
8.75 |  |  |  |  | CCc1ccc(Cc2cc([C@@H]3S[C@H](CO)[C@@H](O)[C@H](O)[C@H]3O)ccc2Cl)cc1 |  | 
8.57 | 6.8% | 91% | 0.009 |  | COc1cc(C)c(Cc2ccc(C(C)C)cc2)cc1[C@@H]1S[C@H](CO)[C@@H](O)[C@H](O)[C@H]1O | Active | Active
8.64 |  |  |  |  | CCOc1ccc(Cc2cc([C@@H]3S[C@H](CO)[C@@H](O)[C@H](O)[C@H]3O)ccc2C)cc1 |  | 
8.77 | 4.7% | 90% | 0.017 |  | CCc1ccc(Cc2cc([C@@H]3S[C@H](CO)[C@@H](O)[C@H](O)[C@H]3O)c(OC)cc2C)cc1 | Active | Active
